Experimental data: PMC4616004 (International journal for parasitology, 2008)
Like-named read-outs stand apart in the source and are kept apart here.

What was measured:
[1] = test system: Pf lipase (Pseudomonas fluorescens lipase); assay: fluorescent esterase assay; format: biochemical; conditions: pH 6.8, 25 °C, 1 mM MgCl2
Outline: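 Commercial lipase, stored in glycerol-containing buffer at −20 °C, was used at 4.6 nM final. Acetyl, propionyl or butyryl 4-methylumbelliferyl esters were freshly diluted in ice-cold buffer (137 mM NaCl, 2.7 mM KCl). Reactions ran at 25 °C, with fluorescence (Ex 355, Em 444) read every minute and converted via a 4-methylumbelliferone standard curve. No-protein backgrounds were subtracted, and 10-min points were used. Km came from non-linear fits of duplicate/triplicate reactions.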

[2] = target: T1, MBP-CpHDAC3 (recombinant CpHDAC3) (Cryptosporidium parvum, UniProt Q5CPX0); assay: Fluor de Lys fluorogenic deacetylase assay; format: biochemical
T1 sequence (Q5CPX0 1-973): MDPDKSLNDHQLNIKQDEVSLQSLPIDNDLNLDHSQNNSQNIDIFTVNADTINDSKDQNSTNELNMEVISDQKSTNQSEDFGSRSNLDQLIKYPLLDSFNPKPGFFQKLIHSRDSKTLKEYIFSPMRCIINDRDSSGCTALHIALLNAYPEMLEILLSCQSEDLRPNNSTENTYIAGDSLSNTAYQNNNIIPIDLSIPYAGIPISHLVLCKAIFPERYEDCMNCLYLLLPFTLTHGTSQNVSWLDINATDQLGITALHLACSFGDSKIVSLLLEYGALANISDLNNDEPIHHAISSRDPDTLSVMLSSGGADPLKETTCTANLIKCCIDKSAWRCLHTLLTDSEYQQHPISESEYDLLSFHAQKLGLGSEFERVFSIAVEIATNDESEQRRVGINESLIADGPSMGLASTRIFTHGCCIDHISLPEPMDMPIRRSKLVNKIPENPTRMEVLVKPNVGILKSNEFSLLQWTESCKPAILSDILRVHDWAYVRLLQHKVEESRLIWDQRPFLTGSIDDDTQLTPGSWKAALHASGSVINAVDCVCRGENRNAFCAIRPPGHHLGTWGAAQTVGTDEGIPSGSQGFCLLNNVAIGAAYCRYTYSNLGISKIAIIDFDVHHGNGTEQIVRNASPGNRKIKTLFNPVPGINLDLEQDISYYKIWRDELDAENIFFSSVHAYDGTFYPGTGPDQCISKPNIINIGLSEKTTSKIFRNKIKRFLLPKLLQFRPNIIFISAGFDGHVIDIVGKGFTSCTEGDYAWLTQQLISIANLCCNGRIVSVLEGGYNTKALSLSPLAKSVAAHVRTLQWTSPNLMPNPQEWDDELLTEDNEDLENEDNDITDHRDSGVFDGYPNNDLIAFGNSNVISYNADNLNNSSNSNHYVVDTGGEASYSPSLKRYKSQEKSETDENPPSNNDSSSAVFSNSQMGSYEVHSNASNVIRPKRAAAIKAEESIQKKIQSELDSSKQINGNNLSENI

[3] = target: T1, MBP-CpHDAC3 (recombinant CpHDAC3); assay: Fluor de Lys fluorogenic deacetylase assay; format: biochemical; conditions: pH 8.1, 20 °C, 1 mM MgCl2
[4] = substrate: CCC(=O)Oc1ccc2c(C)cc(=O)oc2c1; assay: fluorescent esterase assay; format: biochemical, Cryptosporidium parvum; conditions: pH 6.8, 25 °C, 1 mM MgCl2
[5] = substrate: CC(=O)Oc1ccc2c(C)cc(=O)oc2c1; assay: fluorescent esterase assay; format: biochemical, Cryptosporidium parvum; conditions: pH 6.8, 25 °C, 1 mM MgCl2

`CC(=O)Oc1ccc2c(C)cc(=O)oc2c1` [4-methylumbelliferyl-acetate] was tested, and the Km ([1]; read-out: Acetyl esterase / Km) was 230 ± 48 µM.

`C=C[C@@H](O)[C@@H]1O[C@H]1/C=C/[C@@H]1O[C@H]1[C@@H](C)O` [Depudecin] showed an IC50 [2] of 86 ± 2.4 nM.

With Fluor de Lys substrate the Km [3] was 61 ± 3.4 µM.

For `Cn1cc(C(=O)Cc2ccccc2)cc1C=CC(=O)NO` [APHA 8], the IC50 [2] was 310 ± 1.2 nM.

Molecule `CCC(=O)Oc1ccc2c(C)cc(=O)oc2c1` [4-methylumbelliferyl-propionate] has a Km ([1]; read-out: Propionyl esterase / Km) of 710 ± 390 µM.

`CC(/C=C/C(=O)NO)=C\[C@@H](C)C(=O)c1ccc(N(C)C)cc1` [Trichostatin A] was tested, and the IC50 [2] was 18 ± 1.3 nM.

In the case of `O=C(CCCCCCC(=O)Nc1ccccc1)NO` [Vorinostat], the IC50 [2] is reported as 89 ± 7.9 nM.

`CCCC(=O)Oc1ccc2c(C)cc(=O)oc2c1` [4-methylumbelliferyl-butyrate] showed a Km ([1]; read-out: Butyryl esterase / Km) of 260 ± 30 µM.

B1: MBP-CpHDAC3 (recombinant CpHDAC3) (Cryptosporidium parvum Iowa II) (protein)
chain: MDPDKSLNDHQLNIKQDEVSLQSLPIDNDLNLDHSQNNSQNIDIFTVNADTINDSKDQNSTNELNMEVISDQKSTNQSEDFGSRSNLDQLIKYPLLDSFNPKPGFFQKLIHSRDSKTLKEYIFSPMRCIINDRDSSGCTALHIALLNAYPEMLEILLSCQSEDLRPNNSTENTYIAGDSLSNTAYQNNNIIPIDLSIPYAGIPISHLVLCKAIFPERYEDCMNCLYLLLPFTLTHGTSQNVSWLDINATDQLGITALHLACSFGDSKIVSLLLEYGALANISDLNNDEPIHHAISSRDPDTLSVMLSSGGADPLKETTCTANLIKCCIDKSAWRCLHTLLTDSEYQQHPISESEYDLLSFHAQKLGLGSEFERVFSIAVEIATNDESEQRRVGINESLIADGPSMGLASTRIFTHGCCIDHISLPEPMDMPIRRSKLVNKIPENPTRMEVLVKPNVGILKSNEFSLLQWTESCKPAILSDILRVHDWAYVRLLQHKVEESRLIWDQRPFLTGSIDDDTQLTPGSWKAALHASGSVINAVDCVCRGENRNAFCAIRPPGHHLGTWGAAQTVGTDEGIPSGSQGFCLLNNVAIGAAYCRYTYSNLGISKIAIIDFDVHHGNGTEQIVRNASPGNRKIKTLFNPVPGINLDLEQDISYYKIWRDELDAENIFFSSVHAYDGTFYPGTGPDQCISKPNIINIGLSEKTTSKIFRNKIKRFLLPKLLQFRPNIIFISAGFDGHVIDIVGKGFTSCTEGDYAWLTQQLISIANLCCNGRIVSVLEGGYNTKALSLSPLAKSVAAHVRTLQWTSPNLMPNPQEWDDELLTEDNEDLENEDNDITDHRDSGVFDGYPNNDLIAFGNSNVISYNADNLNNSSNSNHYVVDTGGEASYSPSLKRYKSQEKSETDENPPSNNDSSSAVFSNSQMGSYEVHSNASNVIRPKRAAAIKAEESIQKKIQSELDSSKQINGNNLSENI
In the case of B1, the Km [4] is reported as 77 ± 30 µM, the kcat [4] is reported as 0.00058 ± 9.2e-05 s⁻¹ and the Km [5] is reported as 89 ± 18 µM. It also gave a kcat [5] of 0.01 ± 0.00089 s⁻¹.
